Tested on: HEK-293T
Assay: Multiplex assay against HEK293T
Assay type: toxicity, cell-based
Details: human
In short: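 Phenotypes for tubulin, mitochondrial mass and membrane permeability are expressed as per cents of healthy-nucleus cells. Cells were stained live at seeding with Hoechst33342, BioTracker Green Microtubule Cytoskeleton Dye, MitoTracker Red and Annexin V Alexa Fluor 680, then imaged after compound addition on a CQ1 microscope at 37°C and 5% CO2. Machine-learning gating in CellPathfinder separated Hoechst high-intensity objects from normal cells, divided normal cells by nuclear state (healthy, pyknosed, fragmented) and divided pyknosed cells into mitotic or apoptotic.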

[1] = 12 h, 1 µM, compound concentration 1 uM, replicate 1
[2] = 12 h, 1 µM, compound concentration 1 uM, replicate 2
[3] = 12 h, 10 µM, compound concentration 10 uM, replicate 1
[4] = 12 h, 10 µM, compound concentration 10 uM, replicate 2
[5] = 24 h, 1 µM, compound concentration 1 uM, replicate 1
[6] = 24 h, 1 µM, compound concentration 1 uM, replicate 2
[7] = 24 h, 10 µM, compound concentration 10 uM, replicate 1
[8] = 24 h, 10 µM, compound concentration 10 uM, replicate 2
[9] = 48 h, 1 µM, compound concentration 1 uM, replicate 1
[10] = 48 h, 1 µM, compound concentration 1 uM, replicate 2
[11] = 48 h, 10 µM, compound concentration 10 uM, replicate 1
[12] = 48 h, 10 µM, compound concentration 10 uM, replicate 2

Cc1c(Cc2ccc3ccccc3n2)c2cc(F)ccc2n1CC(=O)O [TIMAPIPRANT]
Population Apoptotic (%) [1]: 42%
Population Fragmented Nuclei (%) [1]: 7%
Population Healthy Nuclei (%) [1]: 80%
Population Hoechst High Intensity Objects (%) [1]: 10%
Population Membrane Permeable-Phenotype (%) [1]: 0%
Population Mitochondria Different-Phenotype (%) [1]: 36%
Population Mitotic Cells (%) [1]: 57%
Population Normal (%) [1]: 89%
Population Pyknosed Nuclei (%) [1]: 11%
Population Tubulin-Different-Phenotype (%) [1]: 20%
Total Cell Count [1]: 394
Population Fragmented Nuclei (%) [2]: 6%
Population Hoechst High Intensity Objects (%) [2]: 7%
Population Mitochondria Different-Phenotype (%) [2]: 55%
Population Normal (%) [2]: 92%
Population Pyknosed Nuclei (%) [2]: 12%
Population Tubulin-Different-Phenotype (%) [2]: 16%
Total Cell Count [2]: 280
Population Apoptotic (%) [3]: 32%
Population Fragmented Nuclei (%) [3]: 7%
Population Healthy Nuclei (%) [3]: 78%
Population Hoechst High Intensity Objects (%) [3]: 6%
Population Membrane Permeable-Phenotype (%) [3]: 0%
Population Mitochondria Different-Phenotype (%) [3]: 55%
Population Mitotic Cells (%) [3]: 67%
Population Normal (%) [3]: 93%
Population Pyknosed Nuclei (%) [3]: 14%
Population Tubulin-Different-Phenotype (%) [3]: 38%
Total Cell Count [3]: 434
Population Apoptotic (%) [4]: 33%
Population Fragmented Nuclei (%) [4]: 6%
Population Hoechst High Intensity Objects (%) [4]: 5%
Population Mitochondria Different-Phenotype (%) [4]: 63%
Population Mitotic Cells (%) [4]: 66%
Population Normal (%) [4]: 94%
Population Pyknosed Nuclei (%) [4]: 15%
Population Tubulin-Different-Phenotype (%) [4]: 28%
Total Cell Count [4]: 354
Population Apoptotic (%) [5]: 31%
Population Fragmented Nuclei (%) [5]: 10%
Population Healthy Nuclei (%) [5]: 81%
Population Hoechst High Intensity Objects (%) [5]: 4%
Population Membrane Permeable-Phenotype (%) [5]: 1%
Population Mitochondria Different-Phenotype (%) [5]: 20%
Population Mitotic Cells (%) [5]: 68%
Population Normal (%) [5]: 95%
Population Pyknosed Nuclei (%) [5]: 8%
Population Tubulin-Different-Phenotype (%) [5]: 15%
Total Cell Count [5]: 516
Population Apoptotic (%) [6]: 53%
Population Fragmented Nuclei (%) [6]: 7%
Population Healthy Nuclei (%) [6]: 83%
Population Hoechst High Intensity Objects (%) [6]: 5%
Population Membrane Permeable-Phenotype (%) [6]: 0%
Population Mitochondria Different-Phenotype (%) [6]: 38%
Population Mitotic Cells (%) [6]: 46%
Population Normal (%) [6]: 94%
Total Cell Count [6]: 381
Population Apoptotic (%) [7]: 32%
Population Fragmented Nuclei (%) [7]: 7%
Population Healthy Nuclei (%) [7]: 78%
Population Hoechst High Intensity Objects (%) [7]: 4%
Population Membrane Permeable-Phenotype (%) [7]: 0%
Population Mitochondria Different-Phenotype (%) [7]: 31%
Population Mitotic Cells (%) [7]: 67%
Population Normal (%) [7]: 95%
Population Pyknosed Nuclei (%) [7]: 13%
Population Tubulin-Different-Phenotype (%) [7]: 28%
Total Cell Count [7]: 560
Population Apoptotic (%) [8]: 37%
Population Fragmented Nuclei (%) [8]: 12%
Population Healthy Nuclei (%) [8]: 77%
Population Hoechst High Intensity Objects (%) [8]: 5%
Population Mitochondria Different-Phenotype (%) [8]: 44%
Population Mitotic Cells (%) [8]: 62%
Population Normal (%) [8]: 94%
Population Pyknosed Nuclei (%) [8]: 10%
Population Tubulin-Different-Phenotype (%) [8]: 20%
Total Cell Count [8]: 475
Population Apoptotic (%) [9]: 26%
Population Fragmented Nuclei (%) [9]: 13%
Population Healthy Nuclei (%) [9]: 78%
Population Hoechst High Intensity Objects (%) [9]: 2%
Population Membrane Permeable-Phenotype (%) [9]: 1%
Population Mitochondria Different-Phenotype (%) [9]: 9%
Population Mitotic Cells (%) [9]: 73%
Population Normal (%) [9]: 97%
Population Pyknosed Nuclei (%) [9]: 8%
Population Tubulin-Different-Phenotype (%) [9]: 6%
Total Cell Count [9]: 799
Population Apoptotic (%) [10]: 17%
Population Fragmented Nuclei (%) [10]: 15%
Population Healthy Nuclei (%) [10]: 76%
Population Hoechst High Intensity Objects (%) [10]: 3%
Population Membrane Permeable-Phenotype (%) [10]: 0%
Population Mitochondria Different-Phenotype (%) [10]: 25%
Population Mitotic Cells (%) [10]: 82%
Population Normal (%) [10]: 96%
Population Tubulin-Different-Phenotype (%) [10]: 12%
Total Cell Count [10]: 566
Population Apoptotic (%) [11]: 33%
Population Fragmented Nuclei (%) [11]: 10%
Population Healthy Nuclei (%) [11]: 79%
Population Hoechst High Intensity Objects (%) [11]: 4%
Population Membrane Permeable-Phenotype (%) [11]: 1%
Population Mitochondria Different-Phenotype (%) [11]: 24%
Population Mitotic Cells (%) [11]: 66%
Population Normal (%) [11]: 95%
Population Pyknosed Nuclei (%) [11]: 9%
Population Tubulin-Different-Phenotype (%) [11]: 17%
Total Cell Count [11]: 752
Population Apoptotic (%) [12]: 36%
Population Fragmented Nuclei (%) [12]: 14%
Population Healthy Nuclei (%) [12]: 78%
Population Membrane Permeable-Phenotype (%) [12]: 0%
Population Mitochondria Different-Phenotype (%) [12]: 33%
Population Mitotic Cells (%) [12]: 63%
Population Pyknosed Nuclei (%) [12]: 6%
Population Tubulin-Different-Phenotype (%) [12]: 16%
Total Cell Count [12]: 630

CCCCCCNC(=O)Nc1ccc(S(=O)(=O)Nc2ccc(CCNC[C@H](O)COc3ccc(O)cc3)cc2)cc1 [L-755507]
Population Apoptotic (%) [1]: 35%
Population Fragmented Nuclei (%) [1]: 8%
Population Healthy Nuclei (%) [1]: 84%
Population Hoechst High Intensity Objects (%) [1]: 7%
Population Membrane Permeable-Phenotype (%) [1]: 0%
Population Mitochondria Different-Phenotype (%) [1]: 39%
Population Mitotic Cells (%) [1]: 64%
Population Normal (%) [1]: 92%
Population Pyknosed Nuclei (%) [1]: 7%
Population Tubulin-Different-Phenotype (%) [1]: 28%
Total Cell Count [1]: 494
Population Apoptotic (%) [2]: 31%
Population Fragmented Nuclei (%) [2]: 6%
Population Healthy Nuclei (%) [2]: 83%
Population Mitochondria Different-Phenotype (%) [2]: 64%
Population Mitotic Cells (%) [2]: 68%
Population Pyknosed Nuclei (%) [2]: 10%
Population Tubulin-Different-Phenotype (%) [2]: 32%
Total Cell Count [2]: 403
Population Apoptotic (%) [3]: 58%
Population Fragmented Nuclei (%) [3]: 10%
Population Healthy Nuclei (%) [3]: 74%
Population Hoechst High Intensity Objects (%) [3]: 17%
Population Membrane Permeable-Phenotype (%) [3]: 0%
Population Mitochondria Different-Phenotype (%) [3]: 69%
Population Mitotic Cells (%) [3]: 41%
Population Normal (%) [3]: 82%
Population Pyknosed Nuclei (%) [3]: 14%
Population Tubulin-Different-Phenotype (%) [3]: 68%
Total Cell Count [3]: 384
Population Apoptotic (%) [4]: 71%
Population Fragmented Nuclei (%) [4]: 8%
Population Healthy Nuclei (%) [4]: 79%
Population Hoechst High Intensity Objects (%) [4]: 7%
Population Mitochondria Different-Phenotype (%) [4]: 87%
Population Mitotic Cells (%) [4]: 28%
Population Normal (%) [4]: 92%
Population Pyknosed Nuclei (%) [4]: 11%
Population Tubulin-Different-Phenotype (%) [4]: 61%
Total Cell Count [4]: 341
Population Apoptotic (%) [5]: 19%
Population Fragmented Nuclei (%) [5]: 9%
Population Healthy Nuclei (%) [5]: 80%
Population Hoechst High Intensity Objects (%) [5]: 5%
Population Membrane Permeable-Phenotype (%) [5]: 0%
Population Mitochondria Different-Phenotype (%) [5]: 20%
Population Mitotic Cells (%) [5]: 80%
Population Normal (%) [5]: 94%
Population Pyknosed Nuclei (%) [5]: 9%
Population Tubulin-Different-Phenotype (%) [5]: 20%
Total Cell Count [5]: 634
Population Apoptotic (%) [6]: 30%
Population Fragmented Nuclei (%) [6]: 11%
Population Hoechst High Intensity Objects (%) [6]: 4%
Population Mitochondria Different-Phenotype (%) [6]: 42%
Population Mitotic Cells (%) [6]: 70%
Population Normal (%) [6]: 95%
Population Pyknosed Nuclei (%) [6]: 7%
Population Tubulin-Different-Phenotype (%) [6]: 22%
Total Cell Count [6]: 547
Population Apoptotic (%) [7]: 26%
Population Fragmented Nuclei (%) [7]: 8%
Population Healthy Nuclei (%) [7]: 80%
Population Hoechst High Intensity Objects (%) [7]: 14%
Population Membrane Permeable-Phenotype (%) [7]: 0%
Population Mitochondria Different-Phenotype (%) [7]: 59%
Population Mitotic Cells (%) [7]: 73%
Population Normal (%) [7]: 85%
Population Pyknosed Nuclei (%) [7]: 11%
Population Tubulin-Different-Phenotype (%) [7]: 42%
Total Cell Count [7]: 461
Population Apoptotic (%) [8]: 48%
Population Fragmented Nuclei (%) [8]: 7%
Population Healthy Nuclei (%) [8]: 83%
Population Hoechst High Intensity Objects (%) [8]: 9%
Population Mitochondria Different-Phenotype (%) [8]: 68%
Population Mitotic Cells (%) [8]: 51%
Population Normal (%) [8]: 90%
Population Pyknosed Nuclei (%) [8]: 9%
Population Tubulin-Different-Phenotype (%) [8]: 51%
Total Cell Count [8]: 402
Population Apoptotic (%) [9]: 10%
Population Fragmented Nuclei (%) [9]: 12%
Population Healthy Nuclei (%) [9]: 81%
Population Hoechst High Intensity Objects (%) [9]: 3%
Population Membrane Permeable-Phenotype (%) [9]: 2%
Population Mitochondria Different-Phenotype (%) [9]: 16%
Population Mitotic Cells (%) [9]: 89%
Population Normal (%) [9]: 96%
Population Pyknosed Nuclei (%) [9]: 6%
Population Tubulin-Different-Phenotype (%) [9]: 15%
Total Cell Count [9]: 1052
Population Apoptotic (%) [10]: 15%
Population Fragmented Nuclei (%) [10]: 13%
Population Healthy Nuclei (%) [10]: 80%
Population Hoechst High Intensity Objects (%) [10]: 5%
Population Mitochondria Different-Phenotype (%) [10]: 24%
Population Mitotic Cells (%) [10]: 84%
Population Normal (%) [10]: 94%
Population Tubulin-Different-Phenotype (%) [10]: 20%
Total Cell Count [10]: 775
Population Apoptotic (%) [11]: 46%
Population Fragmented Nuclei (%) [11]: 15%
Population Healthy Nuclei (%) [11]: 75%
Population Hoechst High Intensity Objects (%) [11]: 11%
Population Membrane Permeable-Phenotype (%) [11]: 1%
Population Mitochondria Different-Phenotype (%) [11]: 36%
Population Mitotic Cells (%) [11]: 53%
Population Normal (%) [11]: 88%
Population Pyknosed Nuclei (%) [11]: 9%
Population Tubulin-Different-Phenotype (%) [11]: 32%
Total Cell Count [11]: 598
Population Apoptotic (%) [12]: 65%
Population Fragmented Nuclei (%) [12]: 13%
Population Healthy Nuclei (%) [12]: 80%
Population Hoechst High Intensity Objects (%) [12]: 8%
Population Membrane Permeable-Phenotype (%) [12]: 0%
Population Mitochondria Different-Phenotype (%) [12]: 47%
Population Mitotic Cells (%) [12]: 34%
Population Normal (%) [12]: 91%
Population Pyknosed Nuclei (%) [12]: 5%
Population Tubulin-Different-Phenotype (%) [12]: 39%
Total Cell Count [12]: 596

— ChEMBL document CHEMBL5058577, “EUbOPEN Chemogenomics Library 2 (Multiplex)” (2022)
